Data as given in ChEMBL document CHEMBL1153315, “Porphyrins containing nitric oxide donors: Synthesis and cancer cell-oriented NO release” (Bioorg Med Chem Lett, 2009).
The source made the active and inactive calls. No cut-off for these calls is given here.

Columns and labels:
[1] = system: MCF7; experiment: Cytotoxicity against human MCF7 after 72 hrs by MTT assay; assay type: functional, cell-based; conditions: MCF7, 72 h
In short: (§1)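 Cells seeded at 1×10^3 per well in medium, preincubated 24 h at 37 °C in 5% CO2, then test drug added in medium to quadruplicate wells for 72 h. MTT ([…] in complete medium) added for 4 h; formazan dissolved in DMSO buffered with glycine-NaCl (pH 10.5); absorbance at 570 nm. IC50 taken as concentration giving 50% loss of viability; means of three experiments.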

[2] = system: Bel-7402; experiment: Cytotoxicity against human Bel7402 after 72 hrs by MTT assay; assay type: functional, cell-based; conditions: Bel-7402, 72 h; in short: as §1
[3] = Induction of NO release in PBS at pH 7.4 by Griess assay; assay type: physicochemical; conditions: buffer
In short: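 Compound at 2 mM in 0.1 M phosphate buffer pH 7.4, no L-cysteine, incubated 1.5 h at 37 °C without air, then 10 min air at 25 °C. Nitrite measured by Griess reagent (sulfanilamide/N-naphthylethylenediamine), absorbance at 540 nm against a 0–100 µM sodium nitrite curve; expressed as % of 1 mol NO/mol theoretical release, n = 3.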

[4] = Induction of NO release in phosphate buffer containing L-cysteine at pH 7.4 by Griess assay; assay type: physicochemical
In short: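 Compound at 0.2 mM in 0.1 M phosphate buffer pH 7.4 mixed 1:1 with fresh 3.6 mM L-cysteine in the same buffer; incubated 1.5 h at 37 °C without air, then exposed to air 10 min at 25 °C. Griess reagent added, absorbance at 540 nm after 10 min; nitrite from sodium nitrite standard curve (0–100 µM); % of 1 mol NO/mol theoretical, n = 3.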

[5] = system: Bel-7402; experiment: Cytotoxicity against human Bel7402 cells at 1.4 umol/L after 72 hrs by MTT assay; assay type: functional, cell-based
In short: (§2)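 BEL-7402 (liver cancer) and L-02 (liver normal) cells seeded at 1×10^3 per well, preincubated 24 h at 37 °C, 5% CO2, exposed to 1.4 μmol/L compound in quadruplicate wells for 72 h. Viability by MTT (4 h), formazan dissolved in glycine-NaCl-buffered DMSO, read at 570 nm. One-way ANOVA with LSD multiple comparisons, P < 0.05.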

[6] = system: Bel-7402; experiment: Induction of NO release in human Bel7402 cells assessed as decrease in absorbance at 100 umol/L after 30 mins by spectrophotometry; assay type: functional, cell-based
In short: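 BEL-7402 cells grown in 24-well plates at 37 °C, 5% CO2 to at least 70% confluency; medium replaced with medium containing 100 µmol/L compound. After 0 and 30 min at 37 °C, the drug-containing medium was removed and its absorbance measured by UV–vis spectrophotometry.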

[7] = Cytotoxicity against human L02 cells at 1.4 umol/L after 72 hrs by MTT assay; assay type: cell-based; conditions: l02, 72 h, 1.4 µM; in short: as §2

Structure (SMILES) | IC50 [1] [µM] | IC50 [2] [µM] | Activity [3] [%] | Activity [4] [%] | Activity [5] | Activity [6] | Activity [7]
O=[N+]([O-])OCCCOc1ccc(-c2c3nc(c(-c4ccccc4)c4ccc([nH]4)c(-c4ccccc4)c4nc(c(-c5ccccc5)c5ccc2[nH]5)C=C4)C=C3)cc1 | 30 | 3 | 0.47 | 3.95 | Active | – | –
O=[N+]([O-])OCCOc1ccc(-c2c3nc(c(-c4ccccc4)c4ccc([nH]4)c(-c4ccccc4)c4nc(c(-c5ccccc5)c5ccc2[nH]5)C=C4)C=C3)cc1 | 8.7 | 0.8 | 0.43 | 5.67 | Active | Active | –
Cc1ccc(-c2c3nc(c(-c4ccc(C)cc4)c4ccc([nH]4)c(-c4ccc(OCCO[N+](=O)[O-])cc4)c4nc(c(-c5ccc(C)cc5)c5ccc2[nH]5)C=C4)C=C3)cc1 | 55 | 1.8 | 0.55 | 3.12 | Active | – | –
O=Cc1ccc(OCCCO[N+](=O)[O-])cc1 | – | – | – | – | – | – | Toxic
Cc1ccc(-c2c3nc(c(-c4ccc(C)cc4)c4ccc([nH]4)c(-c4ccc(OCCCO[N+](=O)[O-])cc4)c4nc(c(-c5ccc(C)cc5)c5ccc2[nH]5)C=C4)C=C3)cc1 | 46 | 1.4 | 1.1 | 6.25 | Active | – | –
O=c1[nH]cc(F)c(=O)[nH]1 [FLUOROURACIL] | 4.7 | 4.3 | – | – | – | – | –
O=Cc1ccc(OCCO[N+](=O)[O-])cc1 | – | – | – | – | – | – | Toxic
C1=Cc2nc1c(-c1ccccc1)c1nc(c(-c3ccccc3)c3ccc([nH]3)c(-c3ccccc3)c3ccc([nH]3)c2-c2ccccc2)C=C1 [TETRAPHENYLPORPHYRIN] | 245 | 350 | – | – | – | – | –
